{
  "source": "ChEMBL document CHEMBL1125427",
  "about": "“Synthesis of 3-(2-pyridylethyl)benzoxazolinone derivatives: potent analgesic and antiinflammatory compounds inhibiting prostaglandin E2” (1992)",
  "format_in_all_cases": "functional",
  "key": {"Mus musculus [1]": {"tested_on": "Mus musculus", "test": "The compound was evaluated for inhibition of edema induced by bradykinin at 100 ug/mL", "method_in_brief": "(§1)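 Mice, six per group, dosed orally at 100 mg/kg. After 60 min, 0.01 mL of phlogistic agent (arachidonic acid or bradykinin) was injected subcutaneously into the right hind paw plantar surface. Edema was measured by dial thickness gauge and the effect expressed as percent inhibition.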"}, "Mus musculus [2]": {"tested_on": "Mus musculus", "test": "The compound was evaluated for inhibition of edema induced by PGE at […]", "method_in_brief": "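Mice, six per group, dosed orally at 100 mg/kg. After 60 min, PGE2 (20 μg/0.01 mL) was injected subcutaneously into the right hind paw plantar surface. Edema was measured with a dial thickness gauge and the effect expressed as percent inhibition.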"}, "Mus musculus [3]": {"tested_on": "Mus musculus", "test": "The compound was evaluated for inhibition of edema induced by arachidonic acid at 1 mg/mL", "method_in_brief": "as §1"}, "Mus musculus [4]": {"tested_on": "Mus musculus", "test": "Gastric ulcerogenic activity at a dose of 300 mg/kg: group of 8 mice were considered for the test", "method_in_brief": "(§2)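 Mice fasted 24 h with water available. Compound in methyl cellulose vehicle given by oral gavage at 0.5 mL/100 g body weight. Animals were killed after 4 h and stomachs examined for lesions under a dissecting microscope. Read-out: ulcer incidence per group of 8 and lesion length (mm/mouse ± SE).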"}, "Mus musculus [5]": {"tested_on": "Mus musculus", "test": "Intestinal ulcerogenic activity at a dose of 30 mg/kg: group of 8 mice were considered for the test", "method_in_brief": "(§3)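 Fed animals were gavaged with compound on 3 consecutive days and killed 24 h after the last dose. Intestines were examined for ulcers. Read-out: ulcer incidence per group of 8 and lesion length (mm/mouse ± SE).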"}, "Mus musculus [6]": {"tested_on": "Mus musculus", "test": "The compound was evaluated for inhibition of edema induced by serotonin at 250 ug/mL", "method_in_brief": "(§4)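 Female albino mice (22 ± 2 g, local breed), six per group, housed in eights with free food and water, acclimatised at least 2 days. Compound given orally at 100 mg/kg; 60 min later 0.01 mL of the phlogistic agent (histamine or serotonin) injected subcutaneously into the right hind paw plantar surface. Paw edema measured with a dial thickness gauge; effect expressed as percent inhibition.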"}, "Mus musculus [7]": {"tested_on": "Mus musculus", "test": "Gastric ulcerogenic activity at a dose of 100 mg/kg", "method_in_brief": "as §2"}, "Mus musculus [8]": {"tested_on": "Mus musculus", "test": "Intestinal ulcerogenic activity at a dose of 300 mg/kg: group of 8 mice were considered for the test", "method_in_brief": "as §3"}, "Mus musculus [9]": {"tested_on": "Mus musculus", "test": "Intestinal ulcerogenic activity at a dose of 100 mg/kg: group of 8 mice were considered for the test", "method_in_brief": "as §3"}, "Mus musculus [10]": {"tested_on": "Mus musculus", "test": "Gastric ulcerogenic activity at a dose of 30 mg/kg", "method_in_brief": "as §2"}, "Mus musculus [11]": {"tested_on": "Mus musculus", "test": "Gastric ulcerogenic activity at a dose of 30 mg/kg: group of 8 mice were considered for the test", "method_in_brief": "as §2"}, "Mus musculus [12]": {"tested_on": "Mus musculus", "test": "Intestinal ulcerogenic activity at a dose of 300 mg/kg", "method_in_brief": "as §3"}, "Mus musculus [13]": {"species_on_record": "Mus musculus", "test": "Analgesic activity in mice", "design": "concentration or dose not given beside the values", "method_in_brief": "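Female albino mice (22 ± 2 g, local breed), groups of eight, dosed orally at 100 mg/kg as a suspension in 5% gum arabic syrup. After 1 h, 3% acetic acid was given ip at 300 mg/kg. Stretches were counted over 10 min, starting 5 min after injection. Percent activity = |n − n'|/n × 100 against syrup-only controls (n = 6).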"}, "Mus musculus [14]": {"tested_on": "Mus musculus", "test": "Gastric ulcerogenic activity at a dose of 300 mg/kg", "method_in_brief": "as §2"}, "Mus musculus [15]": {"tested_on": "Mus musculus", "test": "The compound was evaluated for inhibition of edema induced by histamine at 10 mg/mL", "method_in_brief": "as §4"}, "Mus musculus [16]": {"tested_on": "Mus musculus", "test": "Gastric ulcerogenic activity at a dose of 100 mg/kg: group of 8 mice were considered for the test", "method_in_brief": "as §2"}, "Mus musculus [17]": {"tested_on": "Mus musculus", "test": "Intestinal ulcerogenic activity at a dose of 100 mg/kg", "method_in_brief": "as §3"}, "Mus musculus [18]": {"tested_on": "Mus musculus", "test": "Inhibitory activity against carrageenan induced paw edema in mice", "design": "concentration or dose not given beside the values"}, "Mus musculus [19]": {"tested_on": "Mus musculus", "test": "Intestinal ulcerogenic activity at a dose of 30 mg/kg", "method_in_brief": "as §3"}, "Mus musculus [20]": {"tested_on": "Mus musculus", "test": "Antiinflammatory activity against CPE in mice following peroral administration of 30 mg/kg", "details": "route oral", "method_in_brief": "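Female albino mice (22 ± 2 g), six per group, dosed orally. After 60 min, 0.01 mL of 2% carrageenan was injected subcutaneously into the right hind paw plantar surface. Edema was read with a dial thickness gauge 3 h later. ED50 was given in mg/kg po with 95% confidence limits.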"}},
  "data": [
    {"smiles": "O=C(c1ccccc1Cl)c1cc2oc(=O)n(CCc3ccncc3)c2cc1Cl", "values": [
      {"measurement": "Inhibition", "setting": "Mus musculus [1]", "result": 12, "unit": "%"},
      {"measurement": "Inhibition", "setting": "Mus musculus [2]", "result": 55, "unit": "%"},
      {"measurement": "Inhibition", "setting": "Mus musculus [3]", "result": 43, "unit": "%"},
      {"measurement": "Ulcer incidence", "setting": "Mus musculus [4]", "result": 1, "unit": "number/group"},
      {"measurement": "Ulcer incidence", "setting": "Mus musculus [5]", "result": 0, "unit": "number/group"},
      {"measurement": "Inhibition", "setting": "Mus musculus [6]", "result": 8.4, "unit": "%"},
      {"measurement": "Lesion length", "setting": "Mus musculus [7]", "result": 0, "unit": "mm mice-1"},
      {"measurement": "Ulcer incidence", "setting": "Mus musculus [8]", "result": 0, "unit": "number/group"},
      {"measurement": "Ulcer incidence", "setting": "Mus musculus [9]", "result": 0, "unit": "number/group"},
      {"measurement": "Lesion length", "setting": "Mus musculus [10]", "result": 0, "unit": "mm mice-1"},
      {"measurement": "Ulcer incidence", "setting": "Mus musculus [11]", "result": 0, "unit": "number/group"},
      {"measurement": "Lesion length", "setting": "Mus musculus [12]", "result": 0.4, "unit": "mm mice-1"},
      {"measurement": "Analgesic activity", "setting": "Mus musculus [13]", "result": 92.61, "unit": "%"},
      {"measurement": "Lesion length", "setting": "Mus musculus [14]", "result": 0.4, "unit": "mm mice-1"},
      {"measurement": "Inhibition", "setting": "Mus musculus [15]", "result": 9.3, "unit": "%"},
      {"measurement": "Ulcer incidence", "setting": "Mus musculus [16]", "result": 0, "unit": "number/group"},
      {"measurement": "Lesion length", "setting": "Mus musculus [17]", "result": 0, "unit": "mm mice-1"},
      {"measurement": "Inhibition", "setting": "Mus musculus [18]", "result": 49.6, "unit": "%"},
      {"measurement": "Lesion length", "setting": "Mus musculus [19]", "result": 0, "unit": "mm mice-1"},
      {"measurement": "ED50", "setting": "Mus musculus [20]", "result": 30, "unit": "mg/kg"}
    ]}
  ]
}
